From PMC5587398 (Journal of pharmaceutical and biomedical analysis, 2017) come the findings set out here.

Data set [1] can be described thus: Pharmacokinetic study in mice after single oral dose. In kind it is in vivo, male C57BL/6 mice. A digest of the protocol: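 Male C57BL/6 mice (~30 g; 12 total, n=4 per time point) got a single 30 mg/kg gavage, 10 mL/kg, in 20 mM citric buffer (pH~3). K2EDTA blood was drawn at 0.167–24 hr and the plasma stored at -80°C. Plasma was precipitated with ACN/MeOH 7/3 containing deuterated IS, then run on HILIC amide +ESI SRM (0.01–25 µM calibration). Non-compartmental parameters were taken from mean concentrations per time point.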

Data set [2] can be described thus: Pharmacokinetic study in rats after single oral dose. As to conditions: plasma. In kind it is in vivo, male Sprague-Dawley rats. An outline of the steps:
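Male Sprague-Dawley rats (~300 g, n=4) got a single 30 mg/kg oral gavage, 10 mL/kg, in 20 mM citric buffer (pH~3). K2EDTA blood was drawn at 0.167, 0.5, 1, 2, 3, 5, 7 and 24 hr, and plasma was stored at -80°C. Analysis used IS-containing ACN/MeOH precipitation and HILIC-UPLC-MS/MS. Non-compartmental analysis used linear-trapezoidal AUC; t1/2 = 0.693/λ, with λ from ≥3 terminal points.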

[3] abbreviates: male, C57BL/6, mouse, plasma, po, 30 mg/kg.
The mark [4] stands for this setting: male, Sprague-Dawley, rat, po, 30 mg/kg.

A word on the half-life: it is the time in which the quantity being followed falls by half. Broadly, the AUC(0-inf) is the area under the concentration-time curve extrapolated to infinity. A low value points to low exposure. A word on the Cmax: it is the maximum level reached in the sampled fluid or tissue. What is called Tmax is the time from dosing to the highest level.

The compound `NC1=NCCN1CC(=O)O` [cyclocreatine, 1-Carboxymethyl-2-iminoimidazolidine] had a half-life in data set [1] (male, C57BL/6 (mice), Sprague-Dawley (rats), mouse, plasma, po, 30 mg/kg) of 7 to 8 h. In addition, in data set [1] (setting [3]), the total exposure AUC(0-inf) worked out at 84100 ng·h/mL, the maximum concentration (Cmax) amounted to 5620 ng/mL and the Tmax came to 5 h. In addition, the “absorption after PO administration” value in data set [1] (rodents (mice and rats), PO administration, summary statement) was “well absorbed”. The “t(1/2)” value in data set [2] (male SD rats (n=4), 30 mg/kg PO single dose, mean ± SD) came out at 7.9 ± 0.9 h. Also, in data set [2] (setting [4]), the AUC(0-inf) is 91700 ± 18000 ng·h/mL, the highest level (Cmax) was 13300 ± 2600 ng/mL and the time to peak (Tmax) is 0.58 ± 0.48 h.
